Data on 19 molecules can be found in ChEMBL document CHEMBL2331432, “Synthesis and dual biological effects of hydroxycinnamoyl phenylalanyl/prolyl hydroxamic acid derivatives as tyrosinase inhibitor and antioxidant” (Bioorg Med Chem Lett, 2013).

Active and inactive are the calls of the source. No cut-off for these calls is given here.

As usually defined, the inhibition is the drop in the measured response relative to a control, in per cent. For orientation: IC50 means the concentration that inhibits the measured activity by half.

Data set [1] in a line: Antioxidant activity assessed as inhibition of lipid peroxidation after 48 hrs by ferric thiocyanate assay. The data set is classed as functional. In outline:
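Lipid peroxidation run in an emulsified system with antioxidant at 90 µM final, 50 °C in the dark for 48 h. Ferric thiocyanate read-out: absorbance at 500 nm 3 min after colour development. Trolox as positive control. Triplicate, mean with standard error.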

The test system of data set [2] is Radical scavenging activity. Description: Antioxidant activity assessed as DPPH radical scavenging activity by UV/Visible spectrophotometry. It is filed as functional. In outline: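 DPPH in methanol; antioxidant:DPPH molar ratio 0.25 for caffeic/dihydrocaffeic acids and their conjugates, 0.50 for p-coumaric, ferulic, sinapic acids and their conjugates. 10 min at 25 °C, absorbance at 516 nm. %RSA = (1−A/B)×100, B = methanol in place of sample. Triplicate, mean with standard error.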
Background: The DPPH test is a chemical assay of radical scavenging.

Data set [3] addresses T1, Tyrosinase (Agaricus bisporus) (UniProt O42713).
T1 sequence (whole entry): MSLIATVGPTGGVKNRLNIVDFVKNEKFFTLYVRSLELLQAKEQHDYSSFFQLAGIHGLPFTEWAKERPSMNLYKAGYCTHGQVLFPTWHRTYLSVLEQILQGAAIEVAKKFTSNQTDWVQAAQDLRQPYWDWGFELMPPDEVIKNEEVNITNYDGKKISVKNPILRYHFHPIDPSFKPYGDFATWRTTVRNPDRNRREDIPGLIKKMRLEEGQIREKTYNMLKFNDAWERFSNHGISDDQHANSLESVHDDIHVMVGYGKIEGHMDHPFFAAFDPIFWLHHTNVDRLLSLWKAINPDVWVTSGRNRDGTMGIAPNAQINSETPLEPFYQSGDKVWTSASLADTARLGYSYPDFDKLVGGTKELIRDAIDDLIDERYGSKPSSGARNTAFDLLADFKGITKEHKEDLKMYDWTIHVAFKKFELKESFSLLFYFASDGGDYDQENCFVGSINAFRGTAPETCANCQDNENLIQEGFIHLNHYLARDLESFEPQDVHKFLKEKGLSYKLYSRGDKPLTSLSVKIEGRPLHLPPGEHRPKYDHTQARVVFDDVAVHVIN
The data set is described as follows: Inhibition of mushroom tyrosinase using L-DOPA substrate at 50 to 100 uM incubated for 10 mins. In outline:
(§1)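 Mushroom tyrosinase (25 µL of 100 µg/mL aqueous solution) added to 0.1 M phosphate buffer pH 6.8, 2.5 mM L-DOPA (stock), water and inhibitor in DMSO. Incubated 25 °C for 10 min, absorbance at 475 nm. %inhibition = (1−A/B)×100 against a DMSO-only reference. Single-point tests at 50 or 100 µM; kojic acid as reference. Triplicate, mean with standard error.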

The target in data set [4] is T1, Tyrosinase (Agaricus bisporus). Description: Inhibition of mushroom tyrosinase using L-DOPA substrate at 100 uM incubated for 10 mins. An outline of the steps:
as §1

Data set [5] in a line: Toxicity against mouse Mel-Ab cells at 100 uM by CCK-8 assay. In general terms: Formazan colour is commonly taken as a measure of viable cells.
Data set [6] can be described thus: (§2) Inhibition of TPA-stimulated melanogenesis in mouse Mel-Ab cells at 100 uM after 4 days. It is filed as functional. As to conditions: 96 h.
The test system of another data set is Mel-Ab. The data set is described as §2. It is filed as functional.
In the next data set the target is T2, Tyrosinase (Agaricus bisporus, UniProt O42713).
T2 sequence (O42713 whole entry): T1 sequence (whole entry)
Description: Inhibition of mushroom tyrosinase using L-DOPA substrate incubated for 10 mins.

For the molecule `O=C(NO)C1CCCN1C(=O)/C=C/c1ccc(O)cc1` (centres undefined), in data set [1], the inhibition result was “inactive”. Moreover, the outcome in data set [2] was inactive. The inhibition entry in data set [3] was “Active”.
In data set [4], `CC(=O)NC(Cc1ccccc1)C(=O)NO` (centres undefined) came in with an inhibition of 6%.
For `COc1cc(/C=C/C(=O)N2CCCC2C(=O)NO)ccc1O` (centres undefined), the inhibition entry in data set [1] is “Active”. The result in data set [2] was Active. Moreover, the Activity result in data set [5] is on record as “Non-toxic”. Besides, the inhibition result in data set [3] is “inactive”.
Take `O=C(O)/C=C/c1ccc(O)cc1`: the inhibition entry in data set [1] is “inactive”. The outcome in data set [2] was inactive.
With `O=C(NO)C1CCCN1C(=O)CCc1ccc(O)c(O)c1` (centres undefined), the inhibition entry in data set [1] and in data set [3] was “inactive” in each case.
For `COc1cc(/C=C/C(=O)O)ccc1O`, the result in data set [2] was Active. In addition, in data set [3], the inhibition result was “inactive”.
Consider `COc1cc(/C=C/C(=O)N2CCCC2C(=O)NO)cc(OC)c1O` (centres undefined), for which, in data set [1], the inhibition result was “Active”. Also, the outcome in data set [2] was Active. The inhibition at 100 µM in data set [6] turned out to be 30%. Moreover, the Activity result in data set [5] is “Non-toxic”. In addition, the inhibition entry in data set [3] was “inactive”.
Regarding `O=C(/C=C/c1ccc(O)cc1)NC(Cc1ccccc1)C(=O)NO` (centres undefined), in data set [1], the inhibition result is “inactive”. The result in data set [2] was inactive. In addition, the inhibition entry in data set [3] was “Active”.
On to `COc1cc(/C=C/C(=O)O)cc(OC)c1O`, for which, in data set [3], the inhibition result is “inactive”.
With `OC[C@H]1O[C@@H](Oc2ccc(O)cc2)[C@H](O)[C@@H](O)[C@@H]1O`, the inhibition entry with Mel-Ab is “Active”.
As to `COc1cc(/C=C/C(=O)NC(Cc2ccccc2)C(=O)NO)cc(OC)c1O` (centres undefined), the inhibition result in data set [1] is “Active”. This molecule also gave an inhibition at 100 µM in data set [6] of 30%. The Activity entry in data set [5] is recorded as “Non-toxic”. Besides, the inhibition result in data set [3] is “inactive”.
Take `COc1cc(/C=C/C(=O)NC(Cc2ccccc2)C(=O)NO)ccc1O` (centres undefined): the inhibition result in data set [1] was “Active”. In data set [2], the result was Active. For the same molecule, the inhibition result (with Mel-Ab; in data set [3]) was “inactive” each time. Also, the Activity entry in data set [5] was “Non-toxic”.
For `O=C(O)CCc1ccc(O)c(O)c1`, in data set [1], the inhibition result is “inactive”.
Consider `O=C(O)/C=C/c1ccc(O)c(O)c1` [CAFFEIC ACID], for which the Activity result in data set [5] was “Toxic”.
On to `O=C(NO)C1CCCN1C(=O)/C=C/c1ccc(O)c(O)c1` (centres undefined), for which the inhibition result in data set [1] and in data set [3] was “Active” in each case. Besides, the result in data set [2] was Active. In addition, in data set [6], 100 µM produced 30% inhibition. The Activity entry in data set [5] was “Non-toxic”.
Consider `NC(=O)C(Cc1ccccc1)NC(=O)OCc1cc(=O)c(O)co1` (centres undefined), for which it took 4.2 µM to reach half-maximal inhibition on Tyrosinase (IC50).
As for `O=C(CCc1ccc(O)c(O)c1)NC(Cc1ccccc1)C(=O)NO` (centres undefined), the inhibition entry in data set [1] and in data set [3] was “inactive” in each case.
For `CC(=O)N1CCCC1C(=O)NO` (centres undefined), the inhibition in data set [4] turned out to be 5%.
As to `O=C(/C=C/c1ccc(O)c(O)c1)NC(Cc1ccccc1)C(=O)NO` (centres undefined), the inhibition result (in data set [1]; in the data set with Mel-Ab; in data set [3]) was “Active” each time. Further, the Activity entry in data set [5] is recorded as “Non-toxic”. The molecule also registered an IC50 against Tyrosinase of 4.9 µM.
